Bioassay records from PubChem.
Rows were chosen to be rich in hits. Some 5.1% of all compounds tested hit in one or more screens of this group.
STAT1 activator = increases IFN-gamma driven STAT1 reporter signal; NIH 3T3 STAT1-luciferase reporter, luminescence; 100% = IFN-gamma alone, no compound; activation (% of control), % at 5.5 µM; actives 2.6% (n = 200,000); AID 932;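 active means activation above the screen-wide mean activation plus 3 SD, cut at about 130% in these data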
STAT1 inh = inhibitors of IFN-gamma induced STAT1 signaling | NIH 3T3 STAT1-luciferase reporter, luminescence | inhibition, % at 5.5 µM | actives 0.35% (n = 200,000);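 active means inhibition above a set limit, the mean inhibition across all tested compounds plus 3 SD, cut at about 34% in these data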
NF-kB expr up = compounds increasing NF-kB expression in human neuronal cells; NF-kB reporter expression; active compounds read high; AID 1239; actives 1.6% (n = 190,000); fold change at 12.5 µM; in the data active means fold change above about 3.3
APP 5'UTR act = activates APP 5'UTR luciferase reporter; activation, % at 2 µM; SH-SY5Y APP 5'UTR luciferase reporter, luminescence; zero percent = DMSO vehicle wells; actives 1% (n = 190,000);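 active means activation above a set limit, based on mean plus 3 SD of controls, cut at about 140% in these data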
STAT3 act = increases IL-6 driven STAT3 reporter signal | U3A cells, IL-6 STAT3-luciferase reporter, luminescence; 100% = signal with IL-6 EC80 alone | activation (% of control), % at 5.6 µM | actives 0.91% (n = 190,000) | AID 871;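 active means activation above the screen-wide mean of compound activation plus 3 SD, cut at about 130% in these data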
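System – human U3A cells carrying STAT3-luciferase construct · Probe or stimulus – Interleukin-6, 33 ng/mL · Schedule – compound 1 h, then IL-6 6 h at 37 °C · Signal – luminescence from STAT3-driven luciferase reporter · Evaluation – percent of IL-6-only median luminescence · Benchmarks – IL-6-only high control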
STAT3 blocker = inhibitors of IL-6 induced STAT3 signaling. U3A cells, IL-6 STAT3-luciferase reporter, luminescence; host cell line lacks STAT1. inhibition, % at 5.5 µM. actives 0.89% (n = 190,000);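 active means inhibition above the mean inhibition across all screened compounds plus 3 SD, cut at about 44% in these data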
STAT1 activ conf = STAT1 activation, confirmation assay. activation (% of control), % at 5.7 µM. NIH 3T3 STAT1-luciferase reporter, IFN-gamma potentiation, luminescence; 100% = IFN-gamma EC80 alone, no compound. actives 97% (n = 1,200). shares compounds with STAT1 activator;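 active means activation above a set limit carried over from the earlier primary STAT1 screen, cut at about 140% in these data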
NFkB act = counter-screen for STAT1 activators: NF-kappaB activation; shares compounds with STAT1 activator; HEK293T NF-kB luciferase reporter, TNF-alpha stimulated, luminescence; 100% = TNF-alpha with vehicle only; activation (% of control), % at 5.7 µM; actives 43% (n = 1,200);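 active means activation above the mean of solvent-only control wells plus 3 SD, set per campaign, cut at about 130% in these data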;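 further: TNF-alpha given at a submaximal dose yielding about 80% of full reporter signal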
STAT3 act 2 = counter-screen for STAT1 activators: human STAT3 activation | shares compounds with STAT1 activator | U3A cells STAT3-luciferase reporter, IL-6, luminescence; cells lack STAT1; 100 = IL-6 alone, no compound effect | activation (% of control), % at 5.7 µM | actives 46% (n = 1,200) | AID 1316;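 active means activation above the solvent-only control well mean plus 3 SD, set per plate batch, cut at about 110% in these data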;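 further: higher means more STAT3 reporter activation so hits are non-selective activators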
Each line names hits and unclear results; the compound was inactive in the other large screens (follow-up assays come after a bar, where shown).

O=C(Nc1ccc2nc3ccccc3nc2c1)c1ccccc1	STAT1 activator 190.0, NF-kB expr up 3.78, APP 5'UTR act 197.9 | STAT1 activ conf 229.9 | NFkB act 135.9 | STAT3 act 2 inactive
CN1CCN(c2cnn(-c3ccccc3)c(=O)c2Br)CC1	none
O=C(/C=C/Nc1ccc(F)cc1)c1ccc(Br)cc1	STAT1 activator 172.3 (no result: NF-kB expr up) | STAT1 activ conf 218.1 | NFkB act inactive | STAT3 act 2 inactive
COc1ccc(C(=O)Sc2nncc3ccccc23)cc1	none
O=C(N=Nc1c(O)n(Cc2ccccc2)c2ccccc12)c1ccc(O)cc1	STAT1 activator 161.0, APP 5'UTR act 152.8 | STAT1 activ conf 217.4 | NFkB act inactive | STAT3 act 2 118.3
Cc1ccc(N=Cc2sc(O)c3ccccc23)cc1	STAT1 activator 202, NF-kB expr up 13, APP 5'UTR act 193 | STAT1 activ conf 323 | NFkB act 153 | STAT3 act 2 121
CCOc1ccc(/C=N/NC(=O)Nc2ccccc2)cc1	STAT1 activator 161.4 | STAT1 activ conf 207.7 | NFkB act 140.3 | STAT3 act 2 121.2
O=C(NCc1ccccc1)c1c[nH]c2cc3c(cc2c1=O)OCCO3	STAT1 activator 178, NF-kB expr up 3.5 | STAT1 activ conf 190 | NFkB act 140 | STAT3 act 2 126
COc1cc(C(=O)O)nc2ccc([N+](=O)[O-])cc12	none
CCOc1ccccc1NC(=O)CN(C)S(=O)(=O)c1cnc[nH]1	none
COc1ccccc1/C=C/C(=O)NCCC1=CCCCC1	STAT1 activator 158.8 | STAT1 activ conf 169.6 | NFkB act inactive | STAT3 act 2 133.8
CSCCCNC(=S)N(C)CC(=O)Nc1ccc(C)cc1	none
O=[N+]([O-])c1ccc2nc(-c3ccc(Cl)cc3)[nH]c2c1	STAT1 activator 155.3, APP 5'UTR act 156.3 | STAT1 activ conf 205.9 | NFkB act inactive | STAT3 act 2 inactive
Cc1cc(C(=O)N/N=C/c2ccc3c(c2)OCO3)c(C)o1	none
COc1ccc2nc3sc(C(=O)NCc4cccs4)c(N)c3cc2c1	STAT1 activator 183, APP 5'UTR act 140 | STAT1 activ conf 222 | NFkB act 136 | STAT3 act 2 inactive
CCCOC(=O)Nc1ccc(N2CCCCC2)cc1	STAT1 activator 154.5, NF-kB expr up 5.09 | STAT1 activ conf 176.9 | NFkB act inactive | STAT3 act 2 inactive
COc1ccc(NC(=O)/C(Cl)=C(/Cl)S(=O)(=O)Cc2ccccc2)cn1	STAT1 activator 170 | STAT1 activ conf 160 | NFkB act inactive | STAT3 act 2 116
COc1ccc(-c2noc(-c3ccc(Cl)cc3[N+](=O)[O-])n2)cc1OC	none
CC1CCN(c2ccc(C(=O)OCC(=O)NCCN3C(=O)CSC3=O)cc2[N+](=O)[O-])CC1	none
CCNS(=O)(=O)c1ccc(NC(=O)c2ccccc2SCCOC)cc1	none
CN(C)/C=C1\C(=O)N(c2ccc([N+](=O)[O-])cc2)N=C1c1ccccc1	STAT1 activator 183.6 | STAT1 activ conf 173.1 | NFkB act inactive | STAT3 act 2 119.5
COC(=O)c1cc(=O)c2c(C)nc(C(Cl)(Cl)Cl)nc2[nH]1	none
Cc1ccc2nc(NC(=O)CCn3cccc3)sc2c1	STAT1 activator 152.3 | STAT1 activ conf 141.1 | NFkB act inactive | STAT3 act 2 inactive
O=c1c2ccccc2nnn1CCO	none
Cc1ccc(O)c(C=Nc2cc(C)ccc2O)c1	none
Cc1ccc(NC(=S)NC(=O)c2ccc(Br)o2)c(C)c1	STAT1 activator 152.1 | STAT1 activ conf 164.5 | NFkB act inactive | STAT3 act 2 inactive
CCOC(=O)c1sc2nc3c(cc2c1N)COC(C)(CC)C3 (stereo not given)	STAT1 activator 201, NF-kB expr up 7.3, APP 5'UTR act 175 | STAT1 activ conf 287 | NFkB act 146 | STAT3 act 2 inactive
O=C(O)c1ccc(-c2nc(-c3ccccc3)cs2)cc1	STAT1 activator 156.9 | STAT1 activ conf 178.6 | NFkB act inactive | STAT3 act 2 128.5
CC(=O)c1cc2c(cc1NC(=O)C1CC1)OCO2	none
CSc1ccc(CNc2ccccc2)cc1	none
C=CCn1c(=O)c(C(=O)Nc2ccccc2S(N)(=O)=O)c(O)c2ccccc21	STAT1 activator 171 | STAT1 activ conf 187 | NFkB act inactive | STAT3 act 2 146
Cc1ccn2c(c1)nc(=S)n2C(=O)c1ccco1	STAT1 activator 216.8, NF-kB expr up 8.52, APP 5'UTR act 161.4 | STAT1 activ conf 193.1 | NFkB act 151.8 | STAT3 act 2 122.0
O=C(N/N=C/c1c[nH]c2ccc(Br)cc12)c1ccccn1	none
O=C(O)c1cccc(NC(=S)N/N=C/c2ccccc2OCc2cccc(Br)c2)c1	none
Cc1ccc2cccc(NC(=S)NC(=O)c3ccn(C)n3)c2n1	none
COc1ccc(NC(=O)Cn2c(=O)n(-c3ccc(OC)cc3OC)c(=O)c3c(C)c(C)sc32)cc1	none
COc1ccccc1/C=N/Nc1cc(N(C)C)nc(N(C)C)n1	none
Cn1cc(C(CC(=O)O)C(=O)O)c2ccccc21 (stereo not given)	none
COc1cccc(C(=O)O/N=C(\N)c2ccncc2)c1OC	none
Cn1c(C(=O)N2CCCC(C(=O)c3ccc(C(F)(F)F)cc3)C2)cc(=O)n(C)c1=O (stereo not given)	none
Nc1nc(N2CCN(C(=O)c3ccco3)CC2)nc2ccc(Br)cc12	STAT1 activator 179.5, APP 5'UTR act 218.7 | STAT1 activ conf 195.1 | NFkB act 140.8 | STAT3 act 2 118.3
CSc1ccc(/C=N/NC(=O)c2sccc2C)cc1	STAT1 activator 191.6, NF-kB expr up 4.11, APP 5'UTR act 219.1 | STAT1 activ conf 249.0 | NFkB act inactive | STAT3 act 2 inactive
COc1ccc(NC(=O)/C(Cl)=C(/Cl)S(=O)Cc2ccc(Cl)cc2)cn1 (stereo not given)	STAT1 activator 292 | STAT1 activ conf 278 | NFkB act inactive | STAT3 act 2 inactive
O=C1/C(=C/Nc2cccc([N+](=O)[O-])c2)CCc2ccccc21	STAT1 activator 169, NF-kB expr up 4.5, APP 5'UTR act 140 | STAT1 activ conf 212 | NFkB act 134 | STAT3 act 2 inactive
COc1ccc(C(=O)/C=C/Nc2cccc(C)n2)cc1OC	STAT1 activator 171.0, NF-kB expr up 4.12 | STAT1 activ conf 209.4 | NFkB act inactive | STAT3 act 2 inactive
